In the RNAGym collection of RNA variant scans (doi:10.1126/science.aae0568):
Fewer inactive variants are shown than the library holds.

B1: tRNA (parent)
chain: GUUCCGUUGGCGUAAUGGUAACGCGUCUCCCUCCUAAGGAGAAGACUGCGGGUUCGAGUCCCGUACGGAACG

Variants of: B1
Test: yeast fitness relative to wild type (ratio to wild type); higher = fitter; tRNA-Arg(CCU), competitive growth, 37 C, YPD
Summary of the method: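 For this measurement, the tRNA-Arg(CCU) gene was varied by chemical synthesis at a 3% per-site mutation rate across 69 sites, and each variant was placed at the native genomic locus in Saccharomyces cerevisiae. The pooled strains went through a 24-hour competition in YPD at 37°C in six parallel replicates, with amplicons from start and end populations read by 100-nucleotide paired-end sequencing. Darwinian fitness relative to wild type followed from the change in each genotype's frequency. Genotypes needed ≥ 100 starting reads, and estimates < 0.5 were set to 0.5.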
Work on GUUCCGUUGGCGUAAUGGUAACGCGUCCCCCUCCUAACGAGAAGACUGCGGAUUCGAGUCCCGUACGGAACG [U28C G38C G52A] yielded a yeast fitness of no more than 0.5.
GUUCCGUUGGCGUAAUGGUAACGCGUCGCCCUCCUAAGGUGAUGACUGCGGGUUCGAGUCCCGUACGGAACG [U28G A40U A43U] showed a yeast fitness of 0.878.
Variant GUUCCGUUGGCGUAAUGGUAACGCGUCCCCCUCCUAAGGAGAAGACUGCGGGUUCGAGUCUCGUACGGUACG [U28C C61U A69U] has a yeast fitness of 0.727.
GUUCCGUUGGCGUAAUGGUAACGCGUCCCCCUCCUAAGGAGAAGACUGCGCGUUCGAGUCCCGUCCGGAACG [U28C G51C A65C] gave a yeast fitness of no more than 0.5.
Variant GUUCCGUUGGCGUAAUGGUAACGCGUCCCCCUCCUAAGGACAAGACUGCGGGUUCGAGUCCCGUACGGAACG [U28C G41C] has a yeast fitness of 0.712.
With GUUCCGUUGGCGUAAUGGUAACGCGUCCCCCUCCUAAGGAAAAGACUGCGGGUUCGAGUCCCGUACGGAACG [U28C G41A] the yeast fitness was 0.783.
Variant GUUCCGUUGGCGUAAUGGUAACGCGUCCCCCUCCUAAGGAGAAGACUGCGGGUUCGAGUCCCGUAAGGAACG [U28C C66A] has a yeast fitness of 0.689.
Variant GUUCCGUUGGCGUAAUGGUAACGCGUCGCCCACCUAAGGAGACGACUGCGGGUUCGAGUCCCGUACGGAACG [U28G U32A A43C] has a yeast fitness of no more than 0.5.
In the case of GUUCCGUUGGCGUAAUGGUAACGCGUCCCCCUCCUAAGGAGAAGACUACGGGUUCGAGUACUGUACGGAACG [U28C G48A C60A C62U], the yeast fitness is reported as no more than 0.5.
In the case of GUUCCGUUGGCGUAAUGGUAACGCGUCCCCCUCCUAAGGAGAAGACUGCGGGUUCGAGUCCCGUACCGAACG [U28C G67C], the yeast fitness is reported as 0.845.
With GUUCCGUUGGCGUAAUGGUAACGCGUCCCCCUCCUAAGCAGAACACUGCGGGUUCGAAUCCCGUACGGAACG [U28C G39C G44C G58A] the yeast fitness was no more than 0.5.
For GUUCCGUUGGCGUAAUGGUAACGCGUCCCCCUCCUAAGGAGAAGACUGCGGGUUCGAGUCCCAUACGGAGCG [U28C G63A A70G], the yeast fitness was 0.685.
Work on GUUCCGUUGGCGUAAUGGUAACGCGUCGCCCUCCUGAGGAGAAGGCUGCGGGUUCGAGUCCCGUACGGUACG [U28G A36G A45G A69U] yielded a yeast fitness of 0.825.
With GUUCCGUUGGCGUAAUGGUAACGCGUCCCCCUCCUAAGGAGAAGACUGCGGAUUCGAGUCUCGUACGGACCG [U28C G52A C61U A70C] the yeast fitness was 0.549.
GUUCCGUUGGCGUAAUGGUAACGCGUCGCCCUCCUAAGGAGAGGACUGCGGGUUCGAGUCCCGUACGGAACG [U28G A43G] gave a yeast fitness of 0.643.
Work on GUUCCGUUGGCGUAAUGGUAACGCGUCGCCCUCCUAAGGAGAAGACUGCGGGUUCGCGUCCCGUACGGAACG [U28G A57C] yielded a yeast fitness of 0.587.
Work on GUUCCGUUGGCGUAAUGGUAACGCGUCGCCCUCCUAAGGACAAGACUGCGGGAUCGAGUCCCGUACGGAACG [U28G G41C U53A] yielded a yeast fitness of no more than 0.5.
GUUCCGUUGGCGUAAUGGUAACGCGUCCCCCUCCUAAGGAGAAGACUGCGGGUUCGACUCCGGUACGGAUCG [U28C G58C C62G A70U] gave a yeast fitness of no more than 0.5.
GUUCCGUUGGCGUAAUGGUAACGCGUCGCCCUCCUAAGGACAAGACUGCGGGUUGGAGUCCCGUACGGAUCG [U28G G41C C55G A70U] showed a yeast fitness of no more than 0.5.
GUUCCGUUGGCGUAAUGGUAACGCGUCGCCCUCCUAAGGAGAAGAGUGUGGGUUCGAGUCACGUACGGAACG [U28G C46G C49U C61A] showed a yeast fitness of no more than 0.5.
For GUUCCGUUGGCGUAAUGGUAACGCGUCGCCCUCCUGAGGAGAAGACUGCGGGUUCGAGUCCCGUACGGAACG [U28G A36G], the yeast fitness was 0.712.
Variant GUUCCGUUGGCGUAAUGGUAACGCGUCGCUCUCCUAAGGAGAAGACUGCGGGUUCGAGUCCCGUACGGAACG [U28G C30U] has a yeast fitness of 0.693.
Variant GUUCCGUUGGCGUAAUGGUAACGCGUCGCCGUCCUAAGGAGAAGUGUGCGGGUUCGAAUCCCGUACGGAACG [U28G C31G A45U C46G G58A] has a yeast fitness of 0.529.
For GUUCCGUUGGCGUAAUGGUAACGCGUCCCCCUCCUAAGGAGAAGACUGCGGGUUCGAGUGCCGUACGGAACG [U28C C60G], the yeast fitness was 0.572.
Variant GUUCCGUUGGCGUAAUGGUAACGCGUCGCCCUCCUAAGGAGAAGAGUGUGGGUUCGAGUCCCGUACGGAACG [U28G C46G C49U] has a yeast fitness of no more than 0.5.
With GUUCCGUUGGCGUAAUGGUAACGCGUCGCCCUCACAAGGAGAAGACUGCGGGUUCGAGUCCCGUACGGAACG [U28G C34A U35C] the yeast fitness was no more than 0.5.
Work on GUUCCGUUGGCGUAAUGGUAACGCGUCGCCCUGCUAAGGAGAAGACUGUGGGUUCGAGUCCCGUACGGAACG [U28G C33G C49U] yielded a yeast fitness of no more than 0.5.
Variant GUUCCGUUGGCGUAAUGGUAACGCGUCGCCCUCCUAAGGAGAAGACUGCGGGUUCGAGUGCCGUACGGAACG [U28G C60G] has a yeast fitness of 0.603.
With GUUCCGUUGGCGUAAUGGUAACGCGUCCCCCCCCUAAGGAGAAGACUGCGGGUUCGAGUCCAGUACGGAACG [U28C U32C C62A] the yeast fitness was no more than 0.5.
With GUUCCGUUGGCGUAAUGGUAACGCGUCGCCCUCCUAAGGAGAAGACUGCGGGUUCGAGUCCCGUACGGAGCG [U28G A70G] the yeast fitness was 0.826.
Variant GUUCCGUUGGCGUAAUGGUAACGCGUCGCCCUCCUAAGGAGAAGGCUGCGCGUUCGAGUCCCGUACGGAGCG [U28G A45G G51C A70G] has a yeast fitness of no more than 0.5.
GUUCCGUUGGCGUAAUGGUAACGCGUCCCCCUCCUAAGGAGAAGACUGCGGGUGCGAGUCCCGUACGGAUCG [U28C U54G A70U] showed a yeast fitness of no more than 0.5.
GUUCCGUUGGCGUAAUGGUAACGCGUCCCCCUCCUAAGGAGAAGACUGCUGGUUCGAGUCCCGUACGGAACG [U28C G50U] showed a yeast fitness of 0.602.
In the case of GUUCCGUUGGCGUAAUGGUAACGCGUCGACCUCCUAAGGAGAAGACUGCGGGUUCGAGUCCCGUAUGGAACG [U28G C29A C66U], the yeast fitness is reported as no more than 0.5.
Work on GUUCCGUUGGCGUAAUGGUAACGCGUCCCCCUCCUAAGGAGAAGACUGCGGGUUCCAGUCCCGUACGGAACG [U28C G56C] yielded a yeast fitness of 0.53.
In the case of GUUCCGUUGGCGUAAUGGUAACGCGUCGCCCUGCUAAGGAGAAGACUGUGGGUUCGAGUCCCGUACGCUACG [U28G C33G C49U G68C A69U], the yeast fitness is reported as no more than 0.5.
With GUUCCGUUGGCGUAAUGGUAACGCGUCGCCCUCCUAAGGUGAAGACUGCGGGUUCGAGCCCCGUACGGAACG [U28G A40U U59C] the yeast fitness was 0.576.
